Measured values as given in publication PMC10972827 (Food Chemistry: X, 2024).
≈ marks a conversion by molar mass, not a printed value.

Tests used:
α-amylase [1] = experiment: α-amylase activity test; type: biochemical; conditions: α-amylase 10 U/mL, 1% soluble starch, 37 °C
α-amylase [2] = experiment: Inhibitory kinetic assay; type: biochemical; conditions: Lineweaver-Burk double reciprocal plots, 0.5-2.0% starch
Procedure, shortened: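 Commercial α-amylase (0.35 mL, 10 U/mL) preincubated alone or with theaflavin monomer for 5 min at 37 °C. Soluble starch (0.5, 1.0, 1.5, 2.0%) added and incubated 15 min at 37 °C. Reducing sugar measured with DNS reagent (100 °C, 5 min), A540. Initial velocities fitted to Michaelis–Menten for Km and Vmax. Inhibition type assigned from Lineweaver–Burk double-reciprocal plots. Results given as mean ± SD.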

α-amylase [3] = experiment: Fluorescence spectroscopy; type: binding
Procedure, shortened: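 Commercial α-amylase (10 U/mL) mixed with each theaflavin monomer (10–200 μg/mL) at each temperature. Fluorescence spectra recorded at 278 nm over a 290–450 nm scan. Ksv derived from the Stern–Volmer relation (τ0 10−8 s). Ka and n derived from a log((F0−F)/F) vs log[Q] plot. ΔH and ΔS derived from a van't Hoff fit. Results given as mean ± SD.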

IC50, inhibitory activity on α-amylase (α-amylase [1]): 71.43 µg/mL (≈ 127 µM) | inhibition type against α-amylase (α-amylase [2]): mixed | Ka (binding constant) (α-amylase [3]; 298 K): 4.4955 L/g | Ksv (quenching constant) (α-amylase [3]; 298 K): 4.7890 L/g | Ka (binding constant) (α-amylase [3]; 303 K): 5.1038 L/g | Ksv (quenching constant) (α-amylase [3]; 303 K): 4.6468 L/g | Ka (binding constant) (α-amylase [3]; 310 K): 5.6151 L/g | Ksv (quenching constant) (α-amylase [3]; 310 K): 4.2950 L/g
Compound: O=c1c(O)cc([C@H]2Oc3cc(O)cc(O)c3C[C@H]2O)cc2c([C@H]3Oc4cc(O)cc(O)c4C[C@H]3O)cc(O)c(O)c12 [TF1, theaflavin]
